Experimental data taken from ChEMBL document CHEMBL5303300, “EUbOPEN Chemogenomics Library - Multiplex” (2023).
Values joined by “and” are separate entries in the source; they are usually repeats but may differ in a detail not shown here. Equal values may be shown once.

System: U2OS
Test: Multiplex assay against U2OS
Type: toxicity, cell-based
Details: human, number of replicates 2
How it was run: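 Four dyes were applied at seeding to live cells: Hoechst33342, BioTracker Green Microtubule Cytoskeleton Dye, MitoTracker Red and Annexin V Alexa Fluor 680. Imaging after compound addition used a CQ1 microscope at 37°C and 5% CO2. CellPathfinder machine-learning gating then sorted cells into Hoechst high-intensity objects or normal cells, normal cells into healthy, pyknosed or fragmented nuclei, and pyknosed cells into mitotic or apoptotic, with tubulin, mitochondrial-mass and membrane-permeability phenotypes given as per cents of healthy-nucleus cells.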

[1] = 12 h, 1 µM, compound concentration 1 uM
[2] = 12 h, 10 µM, compound concentration 10 uM
[3] = 24 h, 1 µM, compound concentration 1 uM
[4] = 24 h, 10 µM, compound concentration 10 uM
[5] = 48 h, 1 µM, compound concentration 1 uM
[6] = 48 h, 10 µM, compound concentration 10 uM

CS(=O)(=O)c1ccc(C(=O)Nc2cc(F)cc(COc3ccc(Br)cc3CN3CC[C@H](O)C3)c2)c(Cl)c1.O=CO
Population Healthy Nuclei (%) [1]: 64% and 82%
Population Hoechst High Intensity Objects (%) [1]: 0%
Population Mitotic Cells (%) [1]: 20% and 12%
Population Pyknosed Nuclei (%) [1]: 8% and 13%
Population Healthy Nuclei (%) [2]: 31% and 70%
Population Hoechst High Intensity Objects (%) [2]: 0%
Population Mitotic Cells (%) [2]: 44% and 57%
Population Pyknosed Nuclei (%) [2]: 21% and 25%
Population Healthy Nuclei (%) [3]: 82% and 53%
Population Hoechst High Intensity Objects (%) [3]: 0%
Population Mitotic Cells (%) [3]: 21% and 46%
Population Pyknosed Nuclei (%) [3]: 15% and 20%
Population Healthy Nuclei (%) [4]: 32% and 68%
Population Hoechst High Intensity Objects (%) [4]: 0%
Population Mitotic Cells (%) [4]: 20% and 26%
Population Pyknosed Nuclei (%) [4]: 25% and 28%
Population Healthy Nuclei (%) [5]: 57% and 85%
Population Hoechst High Intensity Objects (%) [5]: 0%
Population Mitotic Cells (%) [5]: 11% and 15%
Population Pyknosed Nuclei (%) [5]: 18%
Population Healthy Nuclei (%) [6]: 19% and 52%
Population Hoechst High Intensity Objects (%) [6]: 0%
Population Mitotic Cells (%) [6]: 12% and 9%
Population Pyknosed Nuclei (%) [6]: 44% and 38%

CS(=O)(=O)c1ccc(C(=O)Nc2cccc(COc3ccc(Br)cc3CN3CCC[C@H](O)C3)c2)c(Cl)c1.O=CO
Population Healthy Nuclei (%) [1]: 84% and 83%
Population Hoechst High Intensity Objects (%) [1]: 0%
Population Pyknosed Nuclei (%) [1]: 15%
Population Apoptotic (%) [2]: 66% and 52%
Population Healthy Nuclei (%) [2]: 69% and 75%
Population Hoechst High Intensity Objects (%) [2]: 0%
Population Pyknosed Nuclei (%) [2]: 15% and 18%
Population Healthy Nuclei (%) [3]: 74% and 83%
Population Hoechst High Intensity Objects (%) [3]: 0%
Population Apoptotic (%) [4]: 90%
Population Healthy Nuclei (%) [4]: 65% and 70%
Population Hoechst High Intensity Objects (%) [4]: 0%
Population Apoptotic (%) [5]: 77% and 76%
Population Healthy Nuclei (%) [5]: 53% and 83%
Population Hoechst High Intensity Objects (%) [5]: 0%
Population Pyknosed Nuclei (%) [5]: 19%
Population Apoptotic (%) [6]: 93% and 86%
Population Healthy Nuclei (%) [6]: 43% and 57%
Population Hoechst High Intensity Objects (%) [6]: 0%
Population Pyknosed Nuclei (%) [6]: 34% and 29%

C[C@@H](Oc1cc(-n2cnc3ccc(OC4CCN(C)CC4)cc32)sc1C(N)=O)c1ccccc1Cl [GSK-579289A]
Population Apoptotic (%) [1]: 100% and 47%
Population Fragmented Nuclei (%) [1]: 4% and 6%
Population Healthy Nuclei (%) [1]: 78%
Population Hoechst High Intensity Objects (%) [1]: 0%
Population Membrane Permeable-Phenotype (%) [1]: 24% and 17%
Population Normal (%) [1]: 100% and 99%
Population Pyknosed Nuclei (%) [1]: 16% and 15%
Population Tubulin-Different-Phenotype (%) [1]: 33% and 43%
Population Apoptotic (%) [2]: 78% and 61%
Population Fragmented Nuclei (%) [2]: 9% and 23%
Population Healthy Nuclei (%) [2]: 64% and 47%
Population Hoechst High Intensity Objects (%) [2]: 2% and 0%
Population Membrane Permeable-Phenotype (%) [2]: 55% and 27%
Population Mitochondria Different-Phenotype (%) [2]: 69% and 72%
Population Mitotic Cells (%) [2]: 22% and 38%
Population Normal (%) [2]: 97% and 100%
Population Pyknosed Nuclei (%) [2]: 26% and 28%
Population Tubulin-Different-Phenotype (%) [2]: 97% and 95%
Population Apoptotic (%) [3]: 100% and 78%
Population Fragmented Nuclei (%) [3]: 9% and 4%
Population Healthy Nuclei (%) [3]: 84% and 76%
Population Hoechst High Intensity Objects (%) [3]: 0%
Population Membrane Permeable-Phenotype (%) [3]: 14% and 23%
Population Mitotic Cells (%) [3]: 0% and 21%
Population Normal (%) [3]: 100% and 99%
Population Pyknosed Nuclei (%) [3]: 6% and 18%
Population Tubulin-Different-Phenotype (%) [3]: 33% and 46%
Population Apoptotic (%) [4]: 78% and 81%
Population Fragmented Nuclei (%) [4]: 8% and 5%
Population Healthy Nuclei (%) [4]: 41% and 52%
Population Hoechst High Intensity Objects (%) [4]: 4% and 0%
Population Membrane Permeable-Phenotype (%) [4]: 52% and 83%
Population Mitochondria Different-Phenotype (%) [4]: 84% and 67%
Population Mitotic Cells (%) [4]: 21% and 18%
Population Normal (%) [4]: 95% and 99%
Population Pyknosed Nuclei (%) [4]: 50% and 41%
Population Tubulin-Different-Phenotype (%) [4]: 100% and 98%
Population Apoptotic (%) [5]: 95% and 75%
Population Healthy Nuclei (%) [5]: 60% and 55%
Population Hoechst High Intensity Objects (%) [5]: 0%
Population Membrane Permeable-Phenotype (%) [5]: 33% and 19%
Population Normal (%) [5]: 100%
Population Pyknosed Nuclei (%) [5]: 31% and 21%
Population Tubulin-Different-Phenotype (%) [5]: 56% and 38%
Population Apoptotic (%) [6]: 100% and 95%
Population Fragmented Nuclei (%) [6]: 9% and 12%
Population Healthy Nuclei (%) [6]: 19% and 12%
Population Hoechst High Intensity Objects (%) [6]: 4%
Population Membrane Permeable-Phenotype (%) [6]: 100% and 95%
Population Mitochondria Different-Phenotype (%) [6]: 50% and 70%
Population Mitotic Cells (%) [6]: 0% and 4%
Population Normal (%) [6]: 95%
Population Pyknosed Nuclei (%) [6]: 70% and 74%
Population Tubulin-Different-Phenotype (%) [6]: 100% and 95%
